These results are taken from PMC5564211 (European journal of medicinal chemistry, 2017).

One data set deals with α1-adrenoceptors. The data set can be described thus: [3H]prazosin binding displacement. Further details: species or system mouse. Conditions: [3H]prazosin displacement; for IC50: values as rounded in text. Put shortly: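 Competition binding against 1.5 nM [³H]prazosin in mouse hippocampal homogenate, with test compound added over a range of concentrations to build concentration–effect displacement curves. IC50 is derived by non-linear regression curve fitting. Each ligand's fitted curve is compared statistically with reference-ligand curves.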

Data set [1] has as its system mouse. As to the kind of experiment: Antidepressant-like activity assay. Conditions: mice, TST, given alone without SSRI. Format: in vivo. Put shortly: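 Mice given test compound were scored for immobility time in the tail suspension test. A saline-treated group served as control. Groups were compared with saline by one-way ANOVA with Dunnett's post-hoc test, with significance set at P < 0.05.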

Data set [2] relates to mouse. The data set can be described thus: Locomotor activity assay. Format: in vivo. Conditions: mice; for effect on locomotion compared with the same dose of D-22: 1 mg/kg ip, one-way ANOVA, Dunnett's test.
Data set [3] deals with mouse. Conditions: mice, previously published studies; cited from earlier work.

Usually IC50 stands for the concentration that gives 50% inhibition. Consider `CCOc1ccccc1OCCN[C@H](C)Cc1ccc(OC)c(S(N)(=O)=O)c1` [Tamsulosin, tamsulosin, reference compound], for which the IC50 at α1-adrenoceptors was roughly 2 nM.
As for “(E)-1-Ethyl-2-((1-ethylquinolin-2(1H)-ylidene)methyl)-6-fluoro-4a,8a-dihydro quinolinium iodide [analogue 5]”, in the data set on mouse [1], the “independent antidepressant-like activity (reduction in immobility time)” value is reported as “impart independent antidepressant-like activity”. Besides, the IC50 at α1-adrenoceptors was 300 nM.
`CN1/C(=C\c2cc[n+](C)c3ccccc23)C=Cc2ccccc21.O=C([O-])C(F)(F)F` [analogue 1, 1,1′-Dimethyl-2,4′-cyanine trifluoroacetate]: the “independent antidepressant-like activity (reduction in immobility time)” value in the data set on mouse [1] is “do not impart independent antidepressant-like activity”.
As to `CCN1/C(=C/c2ccc3cc(Cl)ccc3[n+]2CC)C=Cc2ccccc21.[I-]` [analogue 6, (E)-6-Chloro-1-ethyl-2-((1-ethylquinolin-2(1H)-ylidene)methyl)quinolinium iodide], the “effect on locomotion compared with the same dose of D-22” value with mouse [2] was “affected locomotion significantly less than D-22”. Besides, the “independent antidepressant-like activity (reduction in immobility time)” value in the data set on mouse [1] is recorded as “impart independent antidepressant-like activity”. On α1-adrenoceptors, the half-inhibitory concentration (IC50) came to 500 nM.
Regarding `C[C@]12C[C@H](O)[C@H]3[C@@H](CCC4=CC(=O)CC[C@@]43C)[C@@H]1CC[C@@H]2C(=O)CO` [Corticosterone, corticosterone, reference compound], the inhibition at adrenoceptors result with α1-adrenoceptors is “weak inhibitor”.
Consider `CC(C)[n+]1ccc(/C=C2/C=Cc3ccccc3N2C)c2ccccc21.O=C([O-])C(F)(F)F` [analogue 2, 1-Methyl-1′-isopropyl-2,4′-cyanine trifluoroacetate], for which the “independent antidepressant-like activity (reduction in immobility time)” value with mouse [1] was “do not impart independent antidepressant-like activity”. In addition, the IC50 on α1-adrenoceptors was roughly 1000 nM.
With “(E)-1-Ethyl-2-((1-ethylquinolin-2(1H)-ylidene)methyl)-6-iodo-4a,8a-dihydro-quinolinium iodide [analogue 7]”, the “effect on locomotion compared with the same dose of D-22” value in the data set on mouse [2] is “affected locomotion significantly less than D-22”. The “independent antidepressant-like activity (reduction in immobility time)” value in the data set on mouse [1] is on record as “do not impart independent antidepressant-like activity”. For the same compound, at α1-adrenoceptors, the half-inhibitory concentration (IC50) came to 700 nM.
For `CCN1/C(=C/c2ccc3ccccc3[n+]2CC)C=Cc2ccccc21.[I-]` [D-22, decynium-22, reference compound], the “effect on locomotor activity” value in the data set with mouse [2] (0.1 mg/kg ip, p=0.44) is “not at 0.1 mg/kg”; with mouse [2] (1.0 mg/kg ip, cumulative beam breaks 60 to 120 minutes following injection), “completely suppressed locomotor activity”. The “independent antidepressant-like activity (reduction in immobility time)” value in the data set with mouse [1] was “none of the analogues, including D-22, displayed antidepressant-like activity”. In addition, the “effect on immobility time” value with mouse [3] is recorded as “without effect on immobility time unless paired with an SSRI”.
